ChEMBL document CHEMBL4513216, “Probing the Open Global Health Chemical Diversity Library for Multistage-Active Starting Points for Next-Generation Antimalarials” (ACS Infect Dis, 2020)

Experiment: Toxicity liver stage against HepG2, at 10uM
Type: cell-based
Parameters: test concentration 10 uM, cell line HepG2-A16-CD81EGFP
Conditions: human, HepG2-A16-CD81EGFP cells; read-out: INHIBITION
Outline: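 Uninfected HepG2-A16-CD81EGFP cells, 3 × 10^3 per well, 1536-well, plated on prespotted compound at 10 μM final, parasite-free screening media added to match infected plates; puromycin 10 μM positive, DMSO 0.5% negative; run in parallel with 48 h PbLuc assay at 37 °C, 5% CO2; viability by CellTiter-Glo luminescence, normalized to controls.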

Row | SMILES | cytotoxicity at 10 µM
1 | NC(=O)C(NCc1cccs1)c1ccccc1 (stereo unspecified) | -41.5%
2 | COc1cc(C)nc(N2CCN(C(=O)CCc3cscn3)CC2)n1 | -10.2%
3 | COc1ccc(-c2n[nH]c(C)c2CC(=O)NCC2CCCO2)cc1 (stereo unspecified) | -11.6%
4 | CN(C)C(=O)c1ccc(-c2cccc3c2CCNC3)o1 | -0.537%
5 | COC(=O)CN1CC(c2nc(Cc3ccccc3)no2)C1 | -22.9%
6 | Cc1ccsc1C(=O)N1CCC2(CC(C(=O)N(C)C(C)C)=NO2)C1 (stereo unspecified) | -126%
7 | Nc1cc(C(=O)NCC2CCN(Cc3ccncc3F)C2)ccn1 (stereo unspecified) | -24.2%
8 | Cc1ccccc1CC(C)(C)NC(=O)c1cccc(OCC(N)=O)c1 | 2.93%
9 | Cc1nn2c(N3CCS(=O)(=O)CC3)cc(-c3ccccc3)nc2c1C | -6.43%
10 | CCSc1cc(C(=O)NCCNC(=O)N(C)C)ccn1 | -3.63%
11 | CNc1oc(-c2cc(S(=O)(=O)N3CCCC3)c(C)o2)nc1C#N | 5.08%
12 | Cc1nc(NCc2ccc(C)o2)cc(C2CCNCC2)n1 | 4.52%
13 | CCOCC(=O)N1CCC(Oc2ccc(C(F)(F)F)cn2)CC1 | 11.7%
14 | Cc1cccc2c1C(=O)NC1(CCOCC1)N2 | -42.3%
15 | CC(C)n1cnnc1CN(C)C(=O)Cn1ccc2ccccc2c1=O | 3.1%
16 | O=C(c1ccco1)N1CCc2c(COCC3CC3)cncc2C1 | -71.3%
17 | CCN(CC(=O)NC)C(=O)c1csc(Cc2ccccc2)n1 | -5.66%
18 | COc1ccc(SC(C)C(=O)N2CCC(C(N)=O)CC2)cc1 (stereo unspecified) | 2.28%
19 | Cn1c(CN2CCOCC2)cc(=O)c(O)c1CN1CCCC1 | -1.07%
20 | Cn1c(N2CCOCC2)nc2cc(C(=O)N3CC(O)CO3)ccc21 (stereo unspecified) | 18.5%
21 | Cn1cc(CN2CCS(=O)(=O)C(C)(C)C2)cn1 | 0.512%

Row | SMILES | cytotoxicity at 10 µM
22 | NC(=O)C1CN(c2ccc(Br)cn2)CCO1 (stereo unspecified) | 0.105%
23 | Cc1nccn1-c1cc(CNC(=O)C2CCC(=O)NC2)ccn1 (stereo unspecified) | 4.83%
24 | O=C(CN1CCOC(Cn2cncn2)C1)NCc1cccs1 (stereo unspecified) | -10.2%
25 | Cc1ccc(CN2CCC(O)(Cn3ccc4ncccc43)CC2)o1 | -31.2%
26 | O=C(c1ccco1)N1C[C@H]2CCCN(Cc3cccs3)[C@H]2C1 | 5.71%
27 | CC(=O)Nn1c(C)cc(CN2CCC(c3ccncc3)CC2)c1C | 4.61%
28 | Cc1cc(C)n(CC2CCCN2C(=O)c2ccc3nnc(C)n3c2)n1 (stereo unspecified) | -3.6%
29 | CS(=O)(=O)NC1CCCN(C(=O)Nc2cccnc2)C1 (stereo unspecified) | -14.2%
30 | Cc1ccc(N2CC[C@@H]3O[C@@H](c4ccncn4)C[C@H]3C2)nn1 | 10.8%
31 | O=C([C@H]1C[C@H]2OCC[C@H]2N(C(=O)c2ccncc2)C1)N1CCCCO1 | -6.77%
32 | CN1CCN(C[C@H]2OC[C@@H]3CCN(C(=O)c4cnccn4)C[C@@H]32)CC1 | 12%
33 | CC(C)(C)c1noc(-c2ccnc(-n3cnc(C(=O)O)c3)c2)n1 | 5.41%
34 | CC(=O)N1[C@H](Cn2cncn2)C[C@@H]2CN(Cc3nccs3)CC[C@@H]21 | 10%
35 | CC(C1CCN(Cc2ccccc2OC(F)F)CC1)N1CCOCC1 (stereo unspecified) | -7.4%
36 | COc1ccc(C[C@H]2CN(c3nnc(C)s3)CC[C@@H]2OC)cc1 | -3.23%
37 | COc1cccc(OC)c1-c1ccnc2cc(CC(=O)NC(C)C)nn12 | -8.05%
38 | O=C(CO)N1CCCC(N2CCN(c3ccccc3F)CC2)C1 (stereo unspecified) | -49.1%
39 | O=C(c1cnccn1)N1CCC(Cc2cnc3[nH]ccc3c2)CC1 | -18.6%
40 | N#Cc1cccc(C(=O)NC2CCc3c(ccc(=O)n3CC3CC3)C2)c1 (stereo unspecified) | 0.908%
41 | O=C(CCCc1ccccn1)N1CCC(n2cccc2)CC1 | 4.59%
42 | CN1CCO[C@H]2CN(C(=O)c3ccncc3F)C[C@H]21 | -141%

Row | SMILES | cytotoxicity at 10 µM
43 | CC(C)Sc1ncccc1C(=O)NCc1cccc(N(C)C)c1 | -3.42%
44 | Cc1noc(C)c1CN(C)Cc1cnc(N2CCOCC2)nc1 | -2.28%
45 | CS(=O)(=O)NC[C@]12COC[C@H]1CN(C(=O)c1ccccc1)C2 | 1.44%
46 | c1ccc(CO[C@@H]2CN(Cc3ccoc3)[C@@H]3COC[C@@H]32)nc1 | -105%
47 | CCOC(=O)N1CCN(C(=O)c2sc(-c3ccccc3)nc2C)CC1 | -3.08%
48 | CC1(C)CC(n2cc3nc(N)[nH]cc-3c2=O)CC(C)(C)N1 | -12.8%
49 | CS(=O)(=O)NCC1CCCN(Cc2ccc(F)c3cccnc23)C1 (stereo unspecified) | -12.6%
50 | CSC(C)CCN1CCCn2nc(CNC(=O)C3CCC3)cc2C1 (stereo unspecified) | 0.812%
51 | CC(C)N(C)Cc1nnc2n1CCCN(C(=O)c1ccco1)C2 | -1.17%
52 | Cc1cc(N2CCCC(c3n[nH]c4ncccc34)C2)ncn1 (stereo unspecified) | -3.22%
53 | Cc1cc(C)cc(NC(=O)CC2CN(Cc3ccccc3)CCO2)c1 (stereo unspecified) | -8.46%
54 | Cc1[nH]ccc1C(=O)NCc1ncoc1C | -2.45%
55 | COCc1cc(N(C)Cc2cnccn2)nc(C(C)(C)C)n1 | 8.24%
56 | NC(=O)NCC1CCCCN1C(=O)c1ccc(Br)s1 (stereo unspecified) | -0.147%
57 | CCn1ccnc1CN(C)Cc1nc(Cc2ccccc2Cl)no1 | -1.99%
58 | c1csc(CN2CCO[C@@H]3CN(C4CCOCC4)C[C@@H]3C2)c1 | -157%
59 | CC(NC(=O)NCCCc1n[nH]c(N)c1C#N)c1ccccc1 (stereo unspecified) | -7.21%
60 | CCN1CCCN(S(=O)(=O)c2cnc3onc(C)c3c2)CC1 | 4.62%
61 | CCN(C(C)=O)c1nc(CN2CCCCC2Cn2cncn2)cs1 (stereo unspecified) | -5.4%
62 | CC(=O)NCC(=O)N1CCCC2(CCC(=O)N(CCc3c[nH]cn3)C2)C1 (stereo unspecified) | 2.77%
63 | COc1cccc(CC2CCCN2CC(N)=O)c1 (stereo unspecified) | -55.6%

Row | SMILES | cytotoxicity at 10 µM
64 | CCC[C@H]1CN(Cc2cc(C)no2)C[C@@H]1NC(=O)C1(COC)CCC1 | 3.06%
65 | Nc1nccnc1CC1CCCN(Cc2ccnc3ccccc23)C1 (stereo unspecified) | 24.7%
66 | CCc1nc2c(c(N(C)Cc3nncn3CCOC)n1)CCNCC2 | -7.63%
67 | CN(Cc1ccc(F)cc1)CC1(O)CCN(C(=O)c2ccn(C)n2)C1 (stereo unspecified) | -6.41%
68 | COc1ccc(C[C@@H]2CC[C@H](CN(C)C3CCN(C)CC3)O2)cc1 | -7.25%
69 | CCCN1CCC2(C1)c1ccccc1S(=O)(=O)N2Cc1ccc(F)cc1 (stereo unspecified) | 18.3%
70 | COc1cc(C(=O)N2CCCC2c2noc(C(C)C)n2)on1 (stereo unspecified) | -12.4%
71 | COc1cc(F)c(C(=O)NCc2cc(C)on2)c(F)c1 | -0.376%
72 | Cc1nnc(NC(=O)NCc2ccc(C)n2C)s1 | -2.08%
73 | CC(CO)NC(=O)Nc1ccc(Cl)cc1OCC(F)(F)F (stereo unspecified) | 5.32%
74 | CC(C)(C)c1cnc(CN2CCC(NC(=O)NC3CCCCC3)CC2)o1 | -3.73%
75 | O=C(CN1CCC(c2ccccc2)CC1)NCc1cc2n(n1)CCNC2 | 3.03%
76 | CN1CCN(C2CCOCC2)CC12CCC(=O)N(CC1CC1)CC2 (stereo unspecified) | -1.93%
77 | CC(Cn1cccn1)NCc1csc(-c2ccccc2)n1 (stereo unspecified) | -13.4%
78 | CC(C)c1sc(Cl)nc1C(=O)N1CCN(c2ccccc2)CC1 | -87.6%
79 | CCCc1cncnc1N1CCC(NCc2ccncc2)CC1 | 6.31%
80 | CCc1nsc(N2CCN(CC(=O)NCc3cccnc3)CC2)n1 | -4.52%
81 | O=C(Nc1cccnc1-n1cc(Cl)cn1)C1CCCC1 | -43.3%
